Data published in PubChem BioAssay.
Active and inactive are the calls of the source.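 Rule for the calls, unless noted: active = viability at or below 30% in both replicate assays; inconclusive = viability at or below 30% in just one of the two assays; inactive = the rest.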

Tests used:
[1] = Her2 expression decrease, cell viability multiplex – SKBR3 breast tumor cells, AlphaScreen, ATP viability, primary screen (AID 461;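 active = Her2 level under about 52% in both replicate screens, with viability over 70% of control, limit read from the data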;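 for Her2 level: lower value means less Her2 protein in the cells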;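 for viability: percent of carrier control wells set as 100% viability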); settings: SKBR3 Her2 protein level, 18-24 h, measured here: SKBR3 viability, ATP luminescence, at 10 µM
[2] = biological target: Receptor tyrosine-protein kinase erbB-2 (Homo sapiens) (UniProt P04626); experiment: as above; settings: 18-24 h, at 10 µM, stronger effect = lower value
Receptor tyrosine-protein kinase erbB-2 (Homo sapiens), sequence (P04626 whole entry, looked up): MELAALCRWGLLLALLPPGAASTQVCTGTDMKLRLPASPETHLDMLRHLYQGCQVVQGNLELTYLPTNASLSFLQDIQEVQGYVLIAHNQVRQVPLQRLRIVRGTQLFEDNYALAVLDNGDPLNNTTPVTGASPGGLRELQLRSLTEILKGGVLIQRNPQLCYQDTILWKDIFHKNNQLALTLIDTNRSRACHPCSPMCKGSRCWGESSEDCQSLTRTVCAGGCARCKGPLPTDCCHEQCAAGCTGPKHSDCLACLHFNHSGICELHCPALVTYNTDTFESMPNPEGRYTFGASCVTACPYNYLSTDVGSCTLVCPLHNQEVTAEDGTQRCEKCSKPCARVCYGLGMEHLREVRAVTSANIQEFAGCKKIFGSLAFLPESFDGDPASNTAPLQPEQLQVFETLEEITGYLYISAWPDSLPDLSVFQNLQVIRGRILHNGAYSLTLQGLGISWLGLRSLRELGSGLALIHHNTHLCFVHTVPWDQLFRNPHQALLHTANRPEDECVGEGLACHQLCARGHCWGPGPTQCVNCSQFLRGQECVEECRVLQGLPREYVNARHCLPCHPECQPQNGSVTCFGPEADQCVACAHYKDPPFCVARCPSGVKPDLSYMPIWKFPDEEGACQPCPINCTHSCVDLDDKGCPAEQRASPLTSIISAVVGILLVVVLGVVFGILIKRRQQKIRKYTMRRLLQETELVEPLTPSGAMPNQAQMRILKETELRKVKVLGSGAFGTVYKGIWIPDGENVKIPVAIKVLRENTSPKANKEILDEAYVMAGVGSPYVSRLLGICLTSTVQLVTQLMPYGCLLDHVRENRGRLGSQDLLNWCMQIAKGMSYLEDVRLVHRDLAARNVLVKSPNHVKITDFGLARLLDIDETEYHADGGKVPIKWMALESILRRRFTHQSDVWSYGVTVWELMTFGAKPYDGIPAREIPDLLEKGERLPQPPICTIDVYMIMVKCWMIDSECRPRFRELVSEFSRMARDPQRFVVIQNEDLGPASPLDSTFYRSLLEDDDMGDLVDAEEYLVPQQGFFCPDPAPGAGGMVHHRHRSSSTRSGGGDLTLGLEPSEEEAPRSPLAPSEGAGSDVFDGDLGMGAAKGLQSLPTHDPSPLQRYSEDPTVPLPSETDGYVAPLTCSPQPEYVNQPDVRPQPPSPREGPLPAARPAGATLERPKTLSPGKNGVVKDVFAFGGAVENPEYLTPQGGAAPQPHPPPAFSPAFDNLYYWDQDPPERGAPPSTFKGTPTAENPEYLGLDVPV

[3] = reduced viability of SK-BR-3 breast cancer cells – cell-based, 24 h, human, pilot screen (AID 572;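 active = viability at or below 10% of carrier control in both of two separate runs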;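 note: compound exposure lasted between 18 and 24 h rather than exactly 24 h; 100% = carrier-treated control wells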); settings: SK-BR-3 viability, CellTiter-Glo luminescence, at 10 µM, stronger effect = lower value
[4] = HUVEC growth inhibition – cell-based, human, primary screen (AID 575); settings: HUVEC proliferation, CellTiter-Glo luminescence, 72 h; at 10 µM; stronger effect = lower value;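 note: 100% = median of untreated cell wells with 0.1% DMSO on each plate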
Outline: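 system = HUVEC primary cells | amount = 1250 cells/well | buffer or medium = supplemented EBM, 2% fetal bovine serum | dosing = single-point 10 µM, DMSO 0.1% final | times = 72 h compound incubation | detection = CTG luminescence | read-out = % viability relative to median vehicle-well signal on each plate | control set = vehicle and MePR control wells | format = collagen-coated 384-well format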

[5] = H69AR cell proliferation blockers – human, duplicate replicates, primary screen (AID 580;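 active = viability at or under a set limit in both replicates, limit being median viability minus 3 SD, cut at about 48% in these data, passing the limit was not always enough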;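 note: 100% = mean luminescence of untreated wells and 0% = no signal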); settings: H69AR lung tumor cells viability, ATP luminescence, 72 h; at 10 µM; stronger effect = lower value
[6] = MRP1 drug-resistance reversers in H69AR cells – cell-based, doxorubicin co-treatment, pilot screen (AID 601;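 active = viability loss from added drug above about 55%, and viability with drug at most 40%, in both replicates, limit read from the data, passing the limit was not always enough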); settings: CellTiter-Glo, 72 h, at 10 µM; for differential viability (reversal): stronger effect = higher value
[7] = yeast transport mutant growth inhibition pilot in 384-well plates, post-Golgi transport modulator project (AID 636; in the data active = inhibition above about 31%); settings: absorbance 615 nm, about 18 h, stronger effect = higher value
[8] = growth suppression of yeast trafficking mutant, preliminary HTS, modulators of trafficking downstream of Golgi apparatus project, 1536-format plate, OD 615 nm (AID 637; in the data active = inhibition above about 30%); settings: yeast transport mutant growth, absorbance 615 nm, 18 h; stronger effect = higher value
[9] = H69AR cells + 2 uM doxorubicin, measured here: viability with 2 uM doxorubicin, stronger effect = lower value
[10] = H69AR cells, compound alone cytotoxicity

Compound	viability [1] [%]	Her2 level [2]	viability [3]	viability [4]	viability [5]	differential viability (reversal) ([6]; H69AR cells + 2 uM doxorubicin)	viability [6, 9] [%]	viability [6, 10] [%]	inhibition [7]	inhibition [8]
CC(=O)N1CCN=C1SCc1c(F)cccc1Cl	102	105% (inactive)	102% (inactive)	73.1% (inactive)	78.8% (inactive)	-5.06% (inactive)	83.8	78.8	3.85% (inactive)	-1% (inactive)
COc1cc(C2C(C#N)=C(N)OC3=C2C(=O)CCC3)ccc1OC(=O)N1CCOCC1 (stereo not given)	132	91.5% (inactive)	132% (inactive)	93% (inactive)	87.3% (inactive)	3.67% (inactive)	83.6	87.3	-5.87% (inactive)	-0.66% (inactive)
CCOC(=O)C1CCN(C(=O)CSc2n[nH]c(=O)[nH]c2=O)CC1	109	90% (inactive)	109% (inactive)	94.6% (inactive)	102% (inactive)	5.61% (inactive)	96.7	102	-8.51% (inactive)	3.67% (inactive)
CC1(C)Cc2cccc(OCC(=O)O)c2O1	107	90% (inactive)	107% (inactive)	94.5% (inactive)	95.4% (inactive)	7.61% (inactive)	87.8	95.4	-4.53% (inactive)	-3.97% (inactive)
c1ccc(Oc2ccc(-n3cnnn3)cc2)cc1	102	122% (inactive)	102% (inactive)	95.7% (inactive)	94.2% (inactive)	15.4% (inactive)	78.8	94.2	-0.52% (inactive)	-12.2% (inactive)
CCOc1ccc(C(c2nnnn2Cc2ccccc2)N2CCN(C(=O)c3ccco3)CC2)cc1 (stereo not given)	92.5	106% (inactive)	92.5% (inactive)	85.8% (inactive)	98.3% (inactive)	-4.47% (inactive)	103	98.3	0.53% (inactive)	-1.9% (inactive)
Cn1c(=O)c2c(nc(SCC(=O)O)n2Cc2cccc(C(F)(F)F)c2)n(C)c1=O	97.5	84% (inactive)	97.5% (inactive)	94.7% (inactive)	95.6% (inactive)	5.41% (inactive)	90.2	95.6	-4.67% (inactive)	0.81% (inactive)
CCN(CC)CCCNS(=O)(=O)c1ccc(OC)cc1	114	89% (inactive)	114% (inactive)	103% (inactive)	90.3% (inactive)	-8.58% (inactive)	98.9	90.3	-5.32% (inactive)	-2.3% (inactive)
COc1ccc2cc(CN(CCO)C(=O)c3ccccc3F)c(=O)[nH]c2c1	106	126% (inactive)	106% (inactive)	96.9% (inactive)	95.3% (inactive)	8.58% (inactive)	86.7	95.3	2.86% (inactive)	-8.33% (inactive)
Cc1cc(NC(=O)COc2cccc(Oc3ccccc3)c2)no1	75.5	90% (inactive)	75.5% (inactive)	50.9% (inactive)	22.4% (active)	-38.2% (inactive)	60.6	22.4	-0.38% (inactive)	3.33% (inactive)
COc1ccc2[nH]c(=O)c(CN(C(=O)c3cccnc3)c3ccccc3OC)cc2c1	104	97% (inactive)	104% (inactive)	90.8% (inactive)	89.1% (inactive)	-2.19% (inactive)	91.3	89.1	-6% (inactive)	-0.16% (inactive)
CCCCc1c(O)nc(SCC(=O)c2ccccc2)[nH]c1=O	105	102% (inactive)	105% (inactive)	89% (inactive)	104% (inactive)	21.1% (inactive)	83	104	-4.87% (inactive)	11.8% (inactive)
CCCNC(=O)Nc1ccccc1C(=O)Nc1ccc(OC)cc1	85	81% (inactive)	85% (inactive)	85.7% (inactive)	94.6% (inactive)	-9.12% (inactive)	104	94.6	-4.46% (inactive)	-2.3% (inactive)
COc1cc(-c2nnc(SCC(=O)c3ccc(C)cc3)o2)cc(OC)c1OC	90	97.5% (inactive)	90% (inactive)	64.8% (inactive)	74.5% (inactive)	-19.7% (inactive)	94.2	74.5	-1.45% (inactive)	0.16% (inactive)
Clc1ccc(-n2ncc3c(NCCCn4ccnc4)ncnc32)cc1	87	76.5% (inactive)	87% (inactive)	91.2% (inactive)	93.5% (inactive)	11.3% (inactive)	82.2	93.5	-5.6% (inactive)	3.39% (inactive)
Cc1cc(=O)n(-c2ccc3ccccc3n2)[nH]1	105	101% (inactive)	105% (inactive)	53.6% (inactive)	73.4% (inactive)	-2.73% (inactive)	76.2	73.4	-5.73% (inactive)	11.1% (inactive)

Compound	viability [1] [%]	Her2 level [2]	viability [3]	viability [4]	viability [5]	differential viability (reversal) ([6]; H69AR cells + 2 uM doxorubicin)	viability [6, 9] [%]	viability [6, 10] [%]	inhibition [7]	inhibition [8]
Cc1cc(C)cc(NC(=O)C2CCCN(c3nccc(C)n3)C2)c1 (stereo not given)	85	101% (inactive)	85% (inactive)	84% (inactive)	104% (inactive)	12.9% (inactive)	91.1	104	0.91% (inactive)	-5.25% (inactive)
O=c1[nH]c(SCc2cc(=O)n3ccccc3n2)nc2c1CCC2	101	83.5% (inactive)	101% (inactive)	74.7% (inactive)	85.2% (inactive)	1.62% (inactive)	83.6	85.2	-2.76% (inactive)	-2.22% (inactive)
CCC(Sc1ccc2nnc(-c3ccc(F)cc3)n2n1)C(=O)OC (stereo not given)	110	90% (inactive)	110% (inactive)	86.4% (inactive)	83% (inactive)	45% (inactive)	38	83	-7.7% (inactive)	2.5% (inactive)
CC1CN(c2nc3ccccn3c(=O)c2/C=C(\C#N)S(=O)(=O)c2ccccc2)CC(C)O1 (stereo not given)	93.5	106% (inactive)	93.5% (inactive)	96.3% (inactive)	90% (inactive)	59% (active)	31	90	-0.53% (inactive)	-14.4% (inactive)
CCOC(=O)c1[nH]nc(-c2c(O)cc(C)cc2O)c1-c1csc(C)n1	94	106% (inactive)	94% (inactive)	106% (inactive)	96.5% (inactive)	6.7% (inactive)	89.8	96.5	-6.71% (inactive)	-2.91% (inactive)
Cc1ccc(C2c3sc(=O)[nH]c3SC3C(=O)NC(=O)C32)cc1 (stereo not given)	94	87% (inactive)	94% (inactive)	111% (inactive)	105% (inactive)	6.17% (inactive)	99.2	105	-5.62% (inactive)	-4.29% (inactive)
COc1ccc(N2CCN(c3ccc(NC(=O)C4CCCCC4)cc3C#N)CC2)cc1	98	84% (inactive)	98% (inactive)	78.6% (inactive)	93% (inactive)	2.67% (inactive)	90.4	93	-1.76% (inactive)	-2.22% (inactive)
CCS(=O)(=O)NCCc1cc2c(OC)ccc(OC)c2[nH]c1=O	95.5	88.5% (inactive)	95.5% (inactive)	106% (inactive)	98.8% (inactive)	12.1% (inactive)	86.8	98.8	-9.45% (inactive)	0.48% (inactive)
O=C(CSc1nnc(CNC(=O)c2cccs2)o1)NC1CCCC1	102	100% (inactive)	102% (inactive)	102% (inactive)	82.4% (inactive)	-0.76% (inactive)	83.2	82.4	-0.26% (inactive)	-1.17% (inactive)
Cc1ccc(-c2nn3c(=O)c(C)nnc3s2)cc1	112	112% (inactive)	112% (inactive)	112% (inactive)	104% (inactive)	12.8% (inactive)	90.9	104	-2.97% (inactive)	-5% (inactive)
ON1C2CCCCC2N(O)C1c1c(F)c(F)c(F)c(F)c1F (stereo not given)	89.5	79% (inactive)	89.5% (inactive)	85.9% (inactive)	92.8% (inactive)	10.3% (inactive)	82.5	92.8	-5.2% (inactive)	-0.97% (inactive)
Nc1nonc1NC(=O)CSc1nc2ccccc2s1	86	110% (inactive)	86% (inactive)	91.2% (inactive)	90.8% (inactive)	4.11% (inactive)	86.7	90.8	6.18% (inactive)	-8% (inactive)
CCCCOc1ccc(-c2nnn(CC(=O)NCc3ccco3)n2)cc1	82.5	81% (inactive)	82.5% (inactive)	57.3% (inactive)	23.9% (active)	-30.3% (inactive)	54.3	23.9	-1.18% (inactive)	4.1% (inactive)
Cc1nc2ccccn2c1/C(O)=C1\C(=O)C(=O)N(CCN2CCOCC2)C1c1cccs1 (stereo not given)	94.5	90.5% (inactive)	94.5% (inactive)	108% (inactive)	98.7% (inactive)	4.16% (inactive)	94.6	98.7	-8.78% (inactive)	0.67% (inactive)
CCOC(=O)c1ccccc1NC(=O)CSc1nc2c(c(=O)n(C)c(=O)n2C)n1C	100	92% (inactive)	100% (inactive)	101% (inactive)	92.4% (inactive)	6.47% (inactive)	85.9	92.4	-1.58% (inactive)	0.16% (inactive)
O=C1CSC(c2cccc(F)c2)N1c1ccccc1F (stereo not given)	86	102% (inactive)	86% (inactive)	98.8% (inactive)	97.5% (inactive)	9.31% (inactive)	88.2	97.5	-4.87% (inactive)	7.38% (inactive)
